Experimental findings from ChEMBL document CHEMBL1212781, “VIM-19, a metallo-beta-lactamase with increased carbapenemase activity from Escherichia coli and Klebsiella pneumoniae” (2010) are described below.

For data set [1], the system named is Escherichia coli. As to the kind of experiment: Antimicrobial activity in Escherichia coli DIH-1 expressing beta-lactamase VIM-19 by Etest. The class given is functional. The method, boiled down:
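MICs read by Etest on Mueller-Hinton agar incubated at 37°C. Susceptibility was categorized according to CLSI guidelines. Transconjugants were obtained in E. coli J53 by liquid mating at 37°C, with selection on agar containing amoxicillin (50 μg/ml) and azide (100 μg/ml).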

Data set [2] concerns Klebsiella pneumoniae. As to the kind of experiment: Antimicrobial activity in Klebsiella pneumoniae DIH-2 clinical isolate expressing beta-lactamase VIM-19 by Etest. The class given is functional.
For data set [3], the system named is Escherichia coli. As to the kind of experiment: microbe, parasite or virus in culture. It counts as functional. As to conditions: TOP10.
Data set [4] deals with Escherichia coli. Put plainly: microbe, parasite or virus in culture. It counts as functional. As to conditions: TOP10. This is another data set of the same source.
Data set [5] has as its system Escherichia coli. As to the kind of experiment: microbe, parasite or virus in culture. It counts as functional. As to conditions: TOP10. The source holds these as a separate data set.
Data set [6] relates to Escherichia coli. As to the kind of experiment: microbe, parasite or virus in culture. It counts as functional. Conditions: TOP10. The source holds these as a separate data set.
The test system of data set [7] is Escherichia coli. As to the kind of experiment: Antimicrobial activity in Escherichia coli J53 transconjugate with Escherichia coli DIH-1 expressing natural plasmid containing beta-lactamase VIM-19. The class given is functional. The gist of the method: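 Transconjugants came from liquid mating-out at 37°C with azide-resistant E. coli J53 as recipient, selected on agar with amoxicillin (50 μg/ml) plus azide (100 μg/ml). MICs were then read by Etest on Mueller-Hinton agar at 37°C and interpreted per CLSI.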

Data set [8] relates to Escherichia coli. Put plainly: Antimicrobial activity in Escherichia coli TOP10 strain. The class given is functional. The gist of the method:
(§1)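 MICs were determined by Etest on Mueller-Hinton agar plates incubated at 37°C. Susceptibility was interpreted according to CLSI guidelines.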

Data set [9] has as its system Escherichia coli. As to the kind of experiment: Antimicrobial activity in Escherichia coli J53 strain. The class given is functional. The gist of the method: as §1
The subject of data set [10] is CC(C)(O/N=C(\C(=O)N[C@@H]1C(=O)N2C(C(=O)[O-])=C(C[n+]3ccccc3)CS[C@H]12)c1csc(N)n1)C(=O)O. As to the kind of experiment: (§2) Hydrolytic activity of beta-lactamase VIM-19 expressed in Escherichia coli TOP10 by spectrophotometry. The method, boiled down: (§3)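 Enzyme came from E. coli TOP10 (pVIM-19) grown overnight at 37°C in Trypticase soy broth with amoxicillin (100 μg/ml) and kanamycin (30 μg/ml). The sonicated, cleared extract was purified on Q-Sepharose with a 0–1 M NaCl gradient, in Bis-Tris then cacodylate pH 6.5 buffers.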

In data set [11] the test system is CC1(C)S[C@@H]2[C@H](NC(=O)Cc3ccccc3)C(=O)N2[C@H]1C(=O)O. The description is as §2. The method, boiled down:
as §3

Data set [12] has as its system CCN1CCN(C(=O)N[C@@H](C(=O)N[C@@H]2C(=O)N3[C@@H]2SC(C)(C)[C@@H]3C(=O)O)c2ccccc2)C(=O)C1=O. The data set is described as §2. The method, boiled down: as §3
The subject of data set [13] is CO/N=C(\C(=O)N[C@@H]1C(=O)N2C(C(=O)O)=C(COC(C)=O)CS[C@H]12)c1csc(N)n1. The description is as §2. The method, boiled down:
as §3

The subject of data set [14] is CO[C@@]1(NC(=O)Cc2cccs2)C(=O)N2C(C(=O)O)=C(COC(N)=O)CS[C@@H]21. The description is as §2. The method, boiled down: as §3
The subject of data set [15] is C[C@@H](O)[C@H]1C(=O)N2C(C(=O)O)=C(S[C@@H]3CN[C@H](C(=O)N(C)C)C3)[C@H](C)[C@H]12. The description is as §2. The gist of the method: as §3
Data set [16] concerns C[C@@H](O)[C@H]1C(=O)N2C(C(=O)O)=C(S[C@@H]3CN[C@H](C(=O)Nc4cccc(C(=O)O)c4)C3)[C@H](C)[C@H]12. The data set is described as §2. The method, boiled down:
as §3

Data set [17] deals with CC(C)(O/N=C(\C(=O)N[C@@H]1C(=O)N2C(C(=O)[O-])=C(C[n+]3ccccc3)CS[C@H]12)c1csc(N)n1)C(=O)O. As to the kind of experiment: (§4) Ratio of Kcat to Km for beta-lactamase VIM-19 expressed in Escherichia coli TOP10 by spectrophotometry. The method, boiled down: as §3
Data set [18] relates to CC1(C)S[C@@H]2[C@H](NC(=O)Cc3ccccc3)C(=O)N2[C@H]1C(=O)O. The description is as §4. The method, boiled down:
as §3

The test system of data set [19] is CCN1CCN(C(=O)N[C@@H](C(=O)N[C@@H]2C(=O)N3[C@@H]2SC(C)(C)[C@@H]3C(=O)O)c2ccccc2)C(=O)C1=O. Described as §4. The gist of the method:
as §3

The subject of data set [20] is CO/N=C(\C(=O)N[C@@H]1C(=O)N2C(C(=O)O)=C(COC(C)=O)CS[C@H]12)c1csc(N)n1. The description is as §4. The gist of the method:
as §3

Data set [21] concerns CO[C@@]1(NC(=O)Cc2cccs2)C(=O)N2C(C(=O)O)=C(COC(N)=O)CS[C@@H]21. The description is as §4. The gist of the method:
as §3

Data set [22] deals with C[C@@H](O)[C@H]1C(=O)N2C(C(=O)O)=C(S[C@@H]3CN[C@H](C(=O)N(C)C)C3)[C@H](C)[C@H]12. The description is as §4. The gist of the method:
as §3

Data set [23] concerns C[C@@H](O)[C@H]1C(=O)N2C(C(=O)O)=C(S[C@@H]3CN[C@H](C(=O)Nc4cccc(C(=O)O)c4)C3)[C@H](C)[C@H]12. Described as §4. The gist of the method: as §3

≈ marks a conversion by molar mass, not a printed value.

For `CO[C@@]1(NC(=O)Cc2cccs2)C(=O)N2C(C(=O)O)=C(COC(N)=O)CS[C@@H]21` [CEFOXITIN], the MIC in data set [1] was greater than 512 µg/mL; in data set [2], greater than 512 µg/mL; in [3], 256 µg/mL (≈ 599 µM); in [4] it was 256 µg/mL (≈ 599 µM); in data set [5] it was 256 µg/mL (≈ 599 µM); in [6], 256 µg/mL (≈ 599 µM). The values for the MIC in data set [7], in data set [8] and in data set [9] were 256 µg/mL (≈ 599 µM), 4 µg/mL (≈ 9.36 µM) and 4 µg/mL (≈ 9.36 µM), respectively.
For `C[C@@H](O)[C@H]1C(=O)N2C(C(=O)O)=C(S[C@@H]3CN[C@H](C(=O)N(C)C)C3)[C@H](C)[C@H]12` [MEROPENEM], the MIC stood at 4 µg/mL (≈ 10.4 µM) in data set [2]; 1 µg/mL (≈ 2.61 µM) in data set [3]; 1 µg/mL (≈ 2.61 µM) in data set [4]; 0.25 µg/mL (≈ 0.652 µM) in data set [5]; 0.25 µg/mL (≈ 0.652 µM) in data set [6]; 0.5 µg/mL (≈ 1.3 µM) in [7]. Besides, the MIC in data set [8] and in data set [9] was 0.016 µg/mL (≈ 0.0417 µM) throughout.
Turning to `CC(C)(O/N=C(\C(=O)N[C@@H]1C(=O)N2C(C(=O)[O-])=C(C[n+]3ccccc3)CS[C@H]12)c1csc(N)n1)C(=O)O` [CEFTAZIDIME], the MIC in data set [1] was greater than 512 µg/mL; in data set [2], 128 µg/mL (≈ 234 µM); in data set [3], 32 µg/mL (≈ 58.5 µM); in [4], 32 µg/mL (≈ 58.5 µM); in data set [5], 512 µg/mL (≈ 937 µM); in data set [6] it was 512 µg/mL (≈ 937 µM). For the same compound, the figures for the MIC in data set [7], in data set [8] and in [9] were 32 µg/mL (≈ 58.5 µM), 0.06 µg/mL (≈ 0.11 µM) and 0.06 µg/mL (≈ 0.11 µM), respectively.
Regarding `CC1(C)S[C@@H]2[C@H](NC(=O)[C@H](C(=O)O)c3ccsc3)C(=O)N2[C@H]1C(=O)O` [TICARCILLIN], the MIC in data set [1] was greater than 512 µg/mL; in [2] it was greater than 512 µg/mL; in data set [3], greater than 512 µg/mL; in data set [4], greater than 512 µg/mL; in [7], greater than 512 µg/mL; in data set [8], 4 µg/mL (≈ 10.4 µM). Also, the MIC in data set [9] worked out at 4 µg/mL (≈ 10.4 µM).
As for `C[C@@H](O)[C@H]1C(=O)N2C(C(=O)O)=C(SCCNC=N)C[C@H]12` [IMIPENEM ANHYDROUS], the MIC in data set [2] is 8 µg/mL (≈ 26.7 µM); in data set [7], 4 µg/mL (≈ 13.4 µM).
With “Metallo-beta-lactamase VIM-19 (Escherichia coli) (from UniProt D2D9J0)”, the Km in data set [10] was greater than 1000 µM; in data set [11], 300 µM; in data set [13] it was 30 µM; in data set [14] it was 60 µM; in data set [15] it was 15 µM; in [16], 200 µM. For the same compound, the catalytic constant (kcat) in data set [10] was greater than 20 s⁻¹; in data set [11], 1300 s⁻¹; in data set [12], 860 s⁻¹; in data set [13], 900 s⁻¹; in data set [14], 30 s⁻¹; in [16], 15 s⁻¹. Also, the kcat/Km worked out at 20000 M⁻¹ s⁻¹ in [17]; 5e+06 M⁻¹ s⁻¹ in data set [18]; 4e+06 M⁻¹ s⁻¹ in data set [19]; 3e+07 M⁻¹ s⁻¹ in [20]; 500000 M⁻¹ s⁻¹ in data set [21]; 2e+06 M⁻¹ s⁻¹ in data set [22]. Further, in data set [23], the catalytic efficiency (kcat/Km) was found to be 100000 M⁻¹ s⁻¹.
On to `C[C@H]1[C@H](NC(=O)/C(=N\OC(C)(C)C(=O)O)c2csc(N)n2)C(=O)N1S(=O)(=O)O` [AZTREONAM], for which the MIC in [1] is 4 µg/mL (≈ 9.19 µM); in data set [6] it was 0.12 µg/mL (≈ 0.276 µM).
